High-throughput results deposited in PubChem by Broad Institute.
An excerpt weighted towards active compounds, which were near 2.1% of everything screened.
miR122 inh = miR-122 Renilla sensor signal increase in Huh7, primary screen, miR-122 inhibitor project, cell-based, single point, plate reader | Huh7 miR-122 Renilla luciferase sensor, 48 h; neutral wells = 0, positive control = 100 | activation (reporter increase), % at 12.5 µM | 0.3% of 340,000 active | AID 602342, 2012;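 active means mean replicate activation score at least 90 and every replicate individually at or above 90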;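 further: higher luciferase means less miR-122 activity so hits act as miR-122 inhibitors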
CAL PDZ FP-1 = untagged CAL PDZ binding inhibitors, primary screen, biochemical, fluorescence polarization, HTS | Golgi-associated PDZ and coiled-coil motif-containing protein (Homo sapiens), Q9HD26 | purified CAL PDZ, TMR-peptide fluorescence polarization, 1 h | inhibition, % at 24.9 µM | 0.92% of 300,000 active;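 active means mean inhibition of at least 30% with at least half of replicates also reaching 30%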
ARNT TACC3 PPI = disruptors of ARNT/TACC3 protein interaction, primary screen, biochemical, AlphaScreen, single concentration | Transforming acidic coiled-coil-containing protein 3 (Homo sapiens), Q9Y6A5 | AlphaScreen His-ARNT PAS-B/GST-TACC3 binding, luminescence; TACC3 fragment carries E629A point mutation | inhibition, % at 9.99 µM | 0.66% of 390,000 active;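 active means mean inhibition of replicates at least 50% and at least half of replicates each reaching 50%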
SR-BI HDL uptake = inhibitors of SR-BI mediated HDL lipid uptake, primary screen, ldlA[mSR-BI] cells, fluorescence, single point; Scavenger receptor class B member 1 (Mus musculus), Q61009; ldlA[mSR-BI] CHO cells, DiI-HDL uptake fluorescence, 3 h; inhibition, % at 12.5 µM; 0.96% of 320,000 active; AID 488896, 2010;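 active means mean replicate inhibition of at least 70% and a set share of replicates each scoring 70 or more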
Target sequence (Q61009 whole entry, looked up): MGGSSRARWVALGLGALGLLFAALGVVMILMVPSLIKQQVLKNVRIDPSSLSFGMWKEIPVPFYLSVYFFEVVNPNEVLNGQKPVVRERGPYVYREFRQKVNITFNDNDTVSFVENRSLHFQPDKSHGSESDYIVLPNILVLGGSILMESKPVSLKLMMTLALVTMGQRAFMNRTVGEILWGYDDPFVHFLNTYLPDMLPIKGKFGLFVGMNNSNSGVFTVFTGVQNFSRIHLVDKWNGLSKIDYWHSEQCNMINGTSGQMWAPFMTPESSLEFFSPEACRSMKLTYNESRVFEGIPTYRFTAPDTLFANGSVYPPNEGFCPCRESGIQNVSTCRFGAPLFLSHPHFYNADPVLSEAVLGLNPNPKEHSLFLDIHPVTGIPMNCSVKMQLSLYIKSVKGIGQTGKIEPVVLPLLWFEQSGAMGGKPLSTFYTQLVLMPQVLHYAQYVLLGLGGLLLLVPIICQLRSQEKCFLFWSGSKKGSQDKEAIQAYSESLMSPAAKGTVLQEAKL
CAL PDZ FP-2 = CAL PDZ peptide-binding inhibitors, primary screen, biochemical, fluorescence polarization, Cer-tagged CAL PDZ, HTS; Golgi-associated PDZ and coiled-coil motif-containing protein (Homo sapiens), Q9HD26; purified CAL PDZ, TMR-peptide fluorescence polarization, 1 h; inhibition, % at 20 µM; 0.02% of 330,000 active;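 active means highest replicate inhibition of at least 40%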
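System: tagged CAL PDZ domain. Schedule: 1 h room-temperature incubation prior to read. Signal: fluorescence polarization (mP). Measure: percent inhibition from loss of millipolarization.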
SR-BI uptake up = activators of SR-BI mediated DiI-HDL uptake, primary screen, ldlA[mSR-BI] CHO cells, DiI fluorescence; 3 h; 100 = double the neutral-control signal; activation, % at 12.5 µM; 0.096% of 320,000 active; AID 504775, 2011;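 active means mean replicate activation of at least 60% and every replicate at or above 60%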
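System: LDL receptor-deficient CHO ldlA cells overexpressing murine SR-BI | Timing: 3 h uptake period with compound, 37 °C | Medium: HEPES-buffered (25 mM, pH 7.4) F12 plus 0.5% BSA | Dosing: Single-point compound dose | Signal: Bottom-read fluorescence, 550/595 nm | Read-out: Retained DiI signal reflecting DiI-HDL uptake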
Hits are given with their value.

Results for COc1ccc(C(=O)N2CCC(C(=O)Nc3ccc(OC)c(OC)c3)CC2)cc1 ?
miR122 inh: inactive; CAL PDZ FP-1: inactive; ARNT TACC3 PPI: inactive; SR-BI HDL uptake: inactive; SR-BI uptake up: inactive

Results for O=C(NCCCCNC(=O)c1ccccc1F)c1ccccc1F ?
miR122 inh: inactive; CAL PDZ FP-1: inactive; ARNT TACC3 PPI: inactive; SR-BI HDL uptake: 75; CAL PDZ FP-2: inactive; SR-BI uptake up: inactive

What do the screens show for `Cc1c(C(=O)c2ccc(Cl)c(Cl)c2)cnc2cc3c(cc12)OCO3`?
miR122 inh: inactive; CAL PDZ FP-1: inactive; ARNT TACC3 PPI: inactive; SR-BI HDL uptake: inactive; CAL PDZ FP-2: inactive; SR-BI uptake up: 69

What do the screens show for `C[C@@H]1CN([C@@H](C)CO)C(=O)c2cc(NC(=O)Nc3cccc4ccccc34)ccc2O[C@@H](C)CCCCO[C@H]1CN(C)C(=O)CCCN(C)C`?
miR122 inh: inactive; ARNT TACC3 PPI: inactive

What do the screens show for `CCNS(=O)(=O)c1ccc(NC(=S)N2CCc3ccccc32)cc1`?
miR122 inh: inactive; CAL PDZ FP-1: inactive; ARNT TACC3 PPI: 53.3; SR-BI HDL uptake: inactive; CAL PDZ FP-2: inactive; SR-BI uptake up: inactive

What do the screens show for `CCNC(=S)NNC(=O)CC(C)C`?
CAL PDZ FP-1: 36; ARNT TACC3 PPI: inactive; SR-BI HDL uptake: inactive; CAL PDZ FP-2: inactive; SR-BI uptake up: inactive

How did CC(C)C(=O)Nc1ccc(C(=O)N/N=C/c2cc(Br)cc(Br)c2O)cc1 do in these assays?
CAL PDZ FP-1: inactive; SR-BI HDL uptake: 146.5; CAL PDZ FP-2: inactive; SR-BI uptake up: inactive

What do the screens show for `CC(=O)c1cccc(NS(=O)(=O)c2csc(C(N)=O)c2)c1`?
miR122 inh: inactive; CAL PDZ FP-1: inactive; ARNT TACC3 PPI: inactive; SR-BI HDL uptake: inactive; SR-BI uptake up: inactive

Results for C=CCOc1ccc(Oc2cc(C)nc(SC)n2)nn1 ?
miR122 inh: inconclusive; CAL PDZ FP-1: 43.0; ARNT TACC3 PPI: inactive; SR-BI HDL uptake: inactive; SR-BI uptake up: inactive

Results for COc1ccc(CSc2nncn2N)cc1Br ?
miR122 inh: inactive; CAL PDZ FP-1: inactive; ARNT TACC3 PPI: active; SR-BI HDL uptake: inactive; CAL PDZ FP-2: inactive; SR-BI uptake up: inactive

Results for Cc1ccc(-c2nc(C)sc2CC(=O)OCC(=O)Nc2ccc(F)c(Cl)c2)cc1 ?
miR122 inh: inactive; CAL PDZ FP-1: 54; ARNT TACC3 PPI: inactive; SR-BI HDL uptake: inactive; CAL PDZ FP-2: inactive; SR-BI uptake up: inactive

Results for CC(=O)N(C)C[C@@H]1Oc2cc(-c3cccc(C#N)c3)ccc2S(=O)(=O)N([C@H](C)CO)C[C@@H]1C ?
miR122 inh: inactive; ARNT TACC3 PPI: inactive

Results for C[C@@H]1CN([C@H](C)CO)C(=O)c2cc(C#CC(C)(C)O)cnc2O[C@H]1CN(C)Cc1ccccn1 ?
miR122 inh: inactive; ARNT TACC3 PPI: inactive

How did CCOC(=O)N1CCN(C(=O)c2ccc3c(=O)n(-c4ccc(OC)cc4)c(=S)[nH]c3c2)CC1 do in these assays?
miR122 inh: inactive; SR-BI HDL uptake: inactive; CAL PDZ FP-2: inactive; SR-BI uptake up: inactive

What do the screens show for `O=C(Nc1ccccc1)Nc1nccs1`?
miR122 inh: inactive; CAL PDZ FP-1: inactive; ARNT TACC3 PPI: inactive; SR-BI HDL uptake: inactive; CAL PDZ FP-2: inactive; SR-BI uptake up: inactive

What do the screens show for `COc1cc(NC(=O)c2ccc(OCc3c(C)noc3C)c(OC)c2)cc(OC)c1`?
miR122 inh: inactive; CAL PDZ FP-1: inactive; ARNT TACC3 PPI: inactive; SR-BI HDL uptake: 86.5; CAL PDZ FP-2: inactive; SR-BI uptake up: inactive

Results for COc1cc(C(=O)Nc2cc(OC)c(OC)c(OC)c2)ccc1OCc1c(C)noc1C ?
miR122 inh: inactive; CAL PDZ FP-1: inactive; ARNT TACC3 PPI: inactive; SR-BI HDL uptake: 87.0; CAL PDZ FP-2: inactive; SR-BI uptake up: inactive

How did CN(C)CCOC1c2ccccc2CCc2ccc3ccccc3c21 (stereo not drawn) do in these assays?
ARNT TACC3 PPI: inactive; SR-BI HDL uptake: inactive; CAL PDZ FP-2: inactive; SR-BI uptake up: 436

Results for O=c1c2cc3c(cc2[nH]c(=S)n1CCN1CCOCC1)OCO3 ?
miR122 inh: inactive; CAL PDZ FP-1: 45; ARNT TACC3 PPI: inactive

What do the screens show for `O=C(NNC(=O)c1cc2ccccc2o1)c1ccc(Cl)cc1`?
miR122 inh: inactive; ARNT TACC3 PPI: inactive; SR-BI HDL uptake: inactive; CAL PDZ FP-2: inactive; SR-BI uptake up: 510.5

What do the screens show for `c1cc2ccc3ccc(-n4cnnn4)c4ccc(c1)c2c34`?
miR122 inh: inactive; CAL PDZ FP-1: 118.9; ARNT TACC3 PPI: inactive; SR-BI HDL uptake: inactive; SR-BI uptake up: inactive

Results for O=C(O)c1ccnc(C(=O)O)c1 ?
CAL PDZ FP-1: inactive; ARNT TACC3 PPI: 57; SR-BI HDL uptake: inactive; CAL PDZ FP-2: inactive; SR-BI uptake up: inactive

What do the screens show for `CO[C@@H]1CN(C)C(=O)c2ccc(NC(=O)c3cccc(Oc4ccccc4)c3)cc2OC[C@@H](C)NC[C@H]1C`?
ARNT TACC3 PPI: inactive

Results for CCN(CC)S(=O)(=O)c1ccc(N2CCOCC2)c(NC(=O)c2cccc3ccccc23)c1 ?
miR122 inh: inactive; CAL PDZ FP-1: inactive; ARNT TACC3 PPI: inactive; SR-BI HDL uptake: inactive; CAL PDZ FP-2: inactive; SR-BI uptake up: inactive

How did Cc1cccc(C)c1NCc1nnc(SCC(=O)Nc2nc(-c3ccccc3)cs2)n1-c1ccccc1 do in these assays?
miR122 inh: inactive; CAL PDZ FP-1: inactive; ARNT TACC3 PPI: inactive; SR-BI HDL uptake: inactive; CAL PDZ FP-2: inactive; SR-BI uptake up: inactive

What do the screens show for `O=C(C[C@@H]1C[C@H]2c3cc(NC(=O)c4cccnc4)ccc3O[C@H]2[C@H](CO)O1)NCc1ccccn1`?
miR122 inh: inactive; ARNT TACC3 PPI: inactive

How did CC1(C)Cc2c(sc3ncn(N)c(=N)c23)CO1 do in these assays?
miR122 inh: inactive; CAL PDZ FP-1: inactive; ARNT TACC3 PPI: inactive; SR-BI HDL uptake: inactive; CAL PDZ FP-2: inactive; SR-BI uptake up: inactive

Results for O=C(COc1c(Br)cc(Br)c2cccnc12)N1CCCCC1 ?
CAL PDZ FP-1: inactive; ARNT TACC3 PPI: inactive; SR-BI HDL uptake: inactive; CAL PDZ FP-2: inactive; SR-BI uptake up: inactive
